Active and inactive are the calls of the source. No cut-off for these calls is given here.
System: RAW264.7
Experiment: Anti-inflammatory activity in mouse RAW264.7 cells assessed as LPS-stimulated inhibition of nitric oxide production incubated simultaneously with LPS for 24 hrs by Griess reagent based assay
Assay type: functional, cell-based
Settings: not given
How it was run: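 RAW264.7 cells grown in RPMI 1640 with 10% heat-inactivated FBS, penicillin 100 U/mL and streptomycin 100 μg/mL; 1 × 10^5 cells/well allowed to adhere 2 h at 37 °C, 5% CO2. Cells exposed to 1 μg/mL LPS for 24 h with or without compounds across a concentration range. Indomethacin as positive control. Nitrite in supernatant measured by Griess reagent. Run in triplicate; IC50 reported.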

**Q.** Which inhibition does the source give for `COC(=O)[C@@]12C[C@H]3C[C@H]([C@H](C)O)[C@@H]1N(Cc1c2n(C=O)c2ccccc12)C3` here?
**A.** inactive

**Q.** For `C/C=C1/C[N@+]2(C)CCc3c([nH]c4ccccc34)C(CO)(C(=O)[O-])[C@H]1CC2` (some centres not stated), which inhibition is on record?
**A.** inactive

**Q.** Which inhibition does the source give for `COC(=O)[C@@]12C[C@H]3C[C@H](C(C)=O)[C@@H]1N(CCc1c2[nH]c2ccccc12)C3` here?
**A.** Active

**Q.** Which inhibition does the source give for `COC(=O)[C@@]12C[C@@H]3C[C@@H](C(C)O)[C@@H]1N(CC[C@]21Nc2ccccc2C1=O)C3` (some centres not stated) here?
**A.** inactive

**Q.** Which inhibition does the source give for `C/C=C1/C[N@+]2(C)CCc3c([nH]c4ccccc34)[C@@H](C(=O)[O-])[C@H]1CC2` here?
**A.** inactive

**Q.** For `COC(=O)[C@@]12C[C@H]3C[C@H]([C@H](C)O)[C@@H]1N(CCc1c2[nH]c2ccccc12)C3CC(C)=O` (some centres not stated), which inhibition is on record?
**A.** Active

**Q.** For `C/C=C1/C[N@+]2(C)CCc3c([nH]c4ccccc34)[C@H](C(=O)[O-])[C@H]1CC2`, which inhibition is on record?
**A.** inactive

**Q.** Which inhibition does the source give for `COC(=O)[C@]12C[C@@H]3CN(CCc4c1[nH]c1ccccc41)[C@H]2[C@@H]([C@H](C)O)C3O` (some centres not stated) here?
**A.** Active

**Q.** Which inhibition does the source give for `CC[C@H]1C[C@@H]2C[C@@]3(C(=O)OC)c4[nH]c5ccccc5c4CCN(C2CO)[C@@H]13` (some centres not stated) here?
**A.** Active

**Q.** Which inhibition does the source give for `C[N@@+]12CCc3c([nH]c4ccccc34)[C@](CO)(C(=O)[O-])[C@@H](CC1)/C(=C\CO)C2` here?
**A.** inactive

**Q.** With `C[C@H](O)[C@@H]1C[C@H]2C[C@H]3c4[nH]c5ccccc5c4CCN(C2)[C@@H]13` as the molecule, how does the inhibition read?
**A.** Active

**Q.** For `CC[C@H]1C[C@@H]2C[C@@]3(C(=O)OC)c4[nH]c5ccccc5c4CCN(C2CC(C)=O)[C@@H]13` (some centres not stated), which inhibition is on record?
**A.** Active

Same assay, conditions: RAW264.7, 24 h

**Q.** Which IC50 does the source give for `CC[C@@]1(O)CC2[C@H]3C(C(=O)OC)=C4Nc5ccccc5C45CCN([C@H]25)[C@H]31` (some centres not stated) here?
**A.** 41.5 µM

**Q.** With `CC[C@H]1C[C@@H]2CN3CCc4c([nH]c5ccccc45)[C@](C(=O)OC)(C2)[C@H]13` [CORONARIDINE] as the molecule, how does the IC50 read?
**A.** 25.5 µM

**Q.** For `COc1ccc2c(c1)c(CC(=O)O)c(C)n2C(=O)c1ccc(Cl)cc1` [INDOMETHACIN], which IC50 is on record?
**A.** 42.6 µM

System: HL-60
Experiment: Cytotoxicity against human HL60 cells by MTT assay
Assay type: functional, cell-based
Settings: not given

**Q.** With `COC(=O)[C@@]12C[C@H]3C[C@H](C(C)=O)[C@@H]1N(CCc1c2[nH]c2ccccc12)C3` as the molecule, how does the IC50 read?
**A.** 48.5 µM

System: not listed separately
Experiment: Cytotoxicity against human 786-O cells by MTT assay
Assay type: functional, cell-based
Settings: 786-0

**Q.** For `COC(=O)[C@@]12C[C@H]3C[C@H](C(C)=O)[C@@H]1N(CCc1c2[nH]c2ccccc12)C3`, which IC50 is on record?
**A.** 27.3 µM
